{
  "source": "paper PMC2736393",
  "about": "(Biochemistry, 2009)",
  "molecules": {"B1": {"name": "V477D: mutation in the AGC kinase C-tail of GRK2, literature (protein, UniProt P25098 1-689, looked up, variant V477D)", "Beta-adrenergic receptor …": "MADLEAVLADVSYLMAMEKSKATPAARASKKILLPEPSIRSVMQKYLEDRGEVTFEKIFSQKLGYLLFRDFCLNHLEEARPLVEFYEEIKKYEKLETEEERVARSREIFDSYIMKELLACSHPFSKSATEHVQGHLGKKQVPPDLFQPYIEEICQNLRGDVFQKFIESDKFTRFCQWKNVELNIHLTMNDFSVHRIIGRGGFGEVYGCRKADTGKMYAMKCLDKKRIKMKQGETLALNERIMLSLVSTGDCPFIVCMSYAFHTPDKLSFILDLMNGGDLHYHLSQHGVFSEADMRFYAAEIILGLEHMHNRFVVYRDLKPANILLDEHGHVRISDLGLACDFSKKKPHASVGTHGYMAPEVLQKGVAYDSSADWFSLGCMLFKLLRGHSPFRQHKTKDKHEIDRMTLTMAVELPDSFSPELRSLLEGLLQRDVNRRLGCLGRGAQEVKESPFFRSLDWQMVFLQKYPPPLIPPRGEDNAADAFDIGSFDEEDTKGIKLLDSDQELYRNFPLTISERWQQEVAETVFDTINAETDRLEARKKAKNKQLGHEEDYALGKDCIMHGYMSKMGNPFLTQWQRRYFYLFPNRLEWRGEGEAPQSLLTMEEIQSVEETQIKERKCLLLKIRGGKQFILQCDSDPELVQWKKELRDAYREAQQLVQRVPKMKNKPRSPVVELSKVPLVQRGSANGL"}, "B2": {"name": "D3K: GRK2 amino terminal point mutant, Asp-3 to lysine (protein)", "chain": "MAKLEAVLADVSYLMAMEKSKATPAARASKKILLPEPSIRSVMQKYLEDRGEVTFEKIFSQKLGYLLFRDFCLKHLEEAKPLVEFYEEIKKYEKLETEEERLVCSREIFDTYIMKELLACSHPFSKSAIEHVQGHLVKKQVPPDLFQPYIEEICQNLRGDVFQKFIESDKFTRFCQWKNVELNIHLTMNDFSVHRIIGRGGFGEVYGCRKADTGKMYAMKCLDKKRIKMKQGETLALNERIMLSLVSTGDCPFIVCMSYAFHTPDKLSFILDLMNGGDLHYHLSQHGVFSEADMRFYAAEIILGLEHMHNRFVVYRDLKPANILLDEHGHVRISDLGLACDFSKKKPHASVGTHGYMAPEVLQKGVAYDSSADWFSLGCMLFKLLRGHSPFRQHKTKDKHEIDRMTLTMAVELPDSFSPELRSLLEGLLQRDVNRRLGCLGRGAQEVKESPFFRSLDWQMVFLQKYPPPLIPPRGEVNAADAFDIGSFDEEDTKGIKLLDSDQELYRNFPLTISERWQQEVAETVFDTINAETDRLEARKKTKNKQLGHEEDYALGKDCIMHGYMSKMGNPFLTQWQRRYFYLFPNRLEWRGEGEAPQSLLTMEEIQSVEETQIKERKCLLLKIRGGKQFVLQCDSDPELVQWKKELRDAYREAQQLVQRVPKMKNKPRSPVVELSKVPLIQRGSANGL"}, "B3": {"name": "L4A: GRK2 amino terminal point mutant, Leu-4 to alanine (protein)", "chain": "B2 chain with K3D, L4A"}, "B4": {"name": "D10A: GRK2 amino terminal point mutant (protein)", "chain": "B2 chain with K3D, D10A"}},
  "key": {"[1]": {"assay": "Circular dichroism of GRK2 peptides", "format": "physicochemical", "conditions": "16 µM peptide in PBS pH 7.0, 4°C", "outline": "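Far-UV CD spectra recorded at 4°C over 200–280 nm in a 1.0 cm pathlength cuvette (1 nm/min, 4 s response, 1 nm bandwidth). Test peptide was diluted to 16 µM in PBS pH 7.0 with varying trifluoroethanol. Observed ellipticity was converted to molar ellipticity using mean residue weight, path length and concentration. Relative helix content was deduced from these spectra.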"}, "[2]": {"target": "T1, GRK2 (β2AR substrate) (Bos taurus, UniProt P21146)", "T1 sequence (P21146 1-689)": "B2 chain with K3D", "assay": "Inhibition of GRK2 phosphorylation of β2AR by GRK peptides", "format": "biochemical"}, "[3]": {"target": "T2, GRK2 (rhodopsin substrate) (Bos taurus, UniProt P21146)", "T2 sequence (P21146 1-689)": "B2 chain with K3D", "assay": "Inhibition of GRK2 phosphorylation of Rho* by GRK peptides", "format": "biochemical", "conditions": "1-15 µM rhodopsin, 60 µM peptide; 3 independent experiments", "outline": "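Sf9-expressed, purified GRK2 (20 nM) phosphorylated 1–15 µM light-activated rhodopsin with or without 60 µM test peptide. Products were resolved by SDS-PAGE and autoradiographed, then bands were excised and scintillation-counted. Values are mean ± SD from three experiments.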"}, "[4]": {"target": "T2, GRK2 (rhodopsin substrate)", "conditions": "cited from earlier work"}, "[5]": {"system": "GPCR", "conditions": "cited from earlier work"}, "[6]": {"system": "rhodopsin (Rho*)", "assay": "Phosphorylation of light-activated rhodopsin", "format": "biochemical", "conditions": "COS-1 lysates, 2-20 min, 30°C; autoradiography (Fig. 1B)"}, "[7]": {"system": "β2-adrenergic receptor (β2AR)", "assay": "Phosphorylation of purified β2AR by purified GRK2 mutants", "format": "biochemical, human", "conditions": "50 nM β2AR in mixed micelles, 20 nM GRK2, 10 µM isoproterenol, 0.2 mM ATP, 30°C; 3 experiments"}},
  "note": "Where a chain is given by its changes, count along the chain named. Names and notes keep the numbering of the source. No end group written: not given here.",
  "data": [
    {"molecule": "MADLEAPLADVYSL [Pro peptide]", "values": [
      {"measurement": "helix formation", "setting": "[1]; in solution without TFE (0% TFE)", "result": "minimal helical formation in solution"},
      {"measurement": "helix formation", "setting": "[1]; in the presence of TFE (25-50%)", "result": "no helix formation was observed"}
    ]},
    {"molecule": "MADLEAVLADVYSL [GRK2 peptide]", "values": [
      {"measurement": "IC50", "setting": "[2]", "result": "~50", "unit": "µM"},
      {"measurement": "Km change", "setting": "[3]", "result": "no change in the Km"}
    ]},
    {"molecule": "MELENIVANTLLK [GRK5 peptide, reference compound]", "values": [
      {"measurement": "effect on GRK2-mediated β2AR phosphorylation", "setting": "[2]; 200 µM peptide, 3 experiments (Fig. 4E)", "result": "no significant effect"},
      {"measurement": "effect on GRK2-mediated phosphorylation of rhodopsin", "setting": "[4]", "result": "no effect"}
    ]},
    {"molecule": "B1", "values": [
      {"measurement": "receptor phosphorylation and receptor-mediated activation", "setting": "[5]; GRK2 AGC kinase C-tail mutation", "result": "defective in receptor phosphorylation and receptor-mediated activation"},
      {"measurement": "activity against non-receptor substrates", "setting": "[5]", "result": "reduced activity against non-receptor substrates"}
    ]},
    {"molecule": "B2", "values": [
      {"measurement": "ability to phosphorylate Rho*", "setting": "[6]", "result": "completely defective in their ability to phosphorylate Rho*"},
      {"measurement": "decrease in β2AR phosphorylation activity vs wild-type GRK2", "setting": "[7]", "result": "~ 60%"}
    ]},
    {"molecule": "B3", "values": [
      {"measurement": "decrease in β2AR phosphorylation activity vs wild-type GRK2", "setting": "[7]", "result": "90–95%"}
    ]},
    {"molecule": "B4", "values": [
      {"measurement": "ability to phosphorylate Rho*", "setting": "[6]", "result": "completely defective in their ability to phosphorylate Rho*"},
      {"measurement": "decrease in β2AR phosphorylation activity vs wild-type GRK2", "setting": "[7]", "result": "90–95%"}
    ]}
  ]
}
